Assay results published in BindingDB's records for doi:10.1021/jm00053a001 (Merck Sharp and Dohme Research Laboratories, 1993).
Where a SMILES comes first, the peptide text is derived from it.

Columns and labels:
Substance-K receptor = target: T1, Substance-K receptor (Rattus norvegicus, UniProt P16610); assay: Inhibition of eledoisin binding to NK-2 receptor in rat vas deferens
T1 sequence (P16610 whole entry): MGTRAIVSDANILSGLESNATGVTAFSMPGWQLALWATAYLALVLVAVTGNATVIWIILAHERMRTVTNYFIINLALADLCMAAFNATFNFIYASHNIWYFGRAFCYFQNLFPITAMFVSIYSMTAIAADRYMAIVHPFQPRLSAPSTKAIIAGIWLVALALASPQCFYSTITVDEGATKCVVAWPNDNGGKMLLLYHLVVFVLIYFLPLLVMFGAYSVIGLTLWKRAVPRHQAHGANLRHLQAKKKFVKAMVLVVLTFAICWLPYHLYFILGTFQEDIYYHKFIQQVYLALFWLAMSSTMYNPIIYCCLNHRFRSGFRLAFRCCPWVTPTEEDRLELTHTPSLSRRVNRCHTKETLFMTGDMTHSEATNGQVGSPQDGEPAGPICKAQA
Outline: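 Vas deferens from Sprague-Dawley rats (200–300 g), electrically stimulated contractions with supramaximal rectangular bipolar pulses. Eledoisin log dose-response curves; antagonism taken from rightward shift. pA2 by Schild regression over three or more antagonist concentrations, or apparent pA2 from one antagonist concentration via the standard Schild equation assuming unit slope.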

Neuromedin-K receptor = target: T2, Neuromedin-K receptor (Rattus norvegicus, UniProt P16177); assay: Tested for antagonist activity toward NK-3 receptor in rat portal vein against the agonist eledoisin (mean +/-, n=4)
T2 sequence (P16177 whole entry): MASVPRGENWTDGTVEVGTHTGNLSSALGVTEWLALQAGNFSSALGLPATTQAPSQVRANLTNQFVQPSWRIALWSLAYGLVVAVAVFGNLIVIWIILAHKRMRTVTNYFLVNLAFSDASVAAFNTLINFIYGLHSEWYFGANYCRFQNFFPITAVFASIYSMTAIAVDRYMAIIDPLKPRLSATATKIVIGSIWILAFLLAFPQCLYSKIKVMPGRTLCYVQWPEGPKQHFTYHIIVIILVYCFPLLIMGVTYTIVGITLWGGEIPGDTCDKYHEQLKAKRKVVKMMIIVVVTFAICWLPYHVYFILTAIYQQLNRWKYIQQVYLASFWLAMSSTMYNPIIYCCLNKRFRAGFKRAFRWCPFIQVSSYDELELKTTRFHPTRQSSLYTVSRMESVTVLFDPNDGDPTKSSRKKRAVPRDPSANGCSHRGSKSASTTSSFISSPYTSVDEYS
Outline: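 Rat portal vein longitudinal strips; frequency and amplitude of myogenic contractions recorded. Antagonist activity derived from rightward shift of eledoisin log dose-response curves. pA2 by Schild regression, least squares, three or more antagonist concentrations, or apparent pA2 at a single antagonist concentration assuming unit slope (mean of three or four observations).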

Substance-P receptor = Substance-P receptor (Cavia porcellus, UniProt P30547); assay: Tested for antagonist activity toward NK-1 receptor in guinea pig ileum against the agonist eledoisin (mean +/-, n=4)
Outline: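 Guinea pig (male Dunkin-Hartley, 300–400 g) small-intestine longitudinal muscle, isometric contraction in Krebs-Henseleit at 37 °C with atropine, mepyramine, methysergide (each 5 μM) and indomethacin (1 μM). Antagonism measured as rightward shift of log dose-response curves to eledoisin. pA2 from Schild regression (least squares, three or more antagonist concentrations, three or more observations each), or apparent pA2 at a single concentration assuming unit slope (mean of 3–4 observations).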

Chain of Substance-P receptor (P30547 whole entry): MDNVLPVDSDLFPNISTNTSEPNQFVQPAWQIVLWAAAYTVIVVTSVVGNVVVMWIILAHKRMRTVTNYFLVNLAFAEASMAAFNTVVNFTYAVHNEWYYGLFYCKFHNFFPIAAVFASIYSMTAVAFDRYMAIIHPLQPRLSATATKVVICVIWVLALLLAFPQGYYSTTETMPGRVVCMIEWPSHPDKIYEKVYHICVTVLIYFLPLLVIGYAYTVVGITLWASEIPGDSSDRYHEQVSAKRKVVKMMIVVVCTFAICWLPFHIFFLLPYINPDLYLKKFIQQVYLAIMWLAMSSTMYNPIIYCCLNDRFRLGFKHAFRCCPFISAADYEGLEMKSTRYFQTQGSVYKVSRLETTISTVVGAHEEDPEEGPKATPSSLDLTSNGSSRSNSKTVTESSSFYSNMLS

SMILES | Kd (Substance-K receptor) | Kd (Neuromedin-K receptor) | Kd (Substance-P receptor)
CSCC[C@H]1NC(=O)[C@H](CC(C)C)NC(=O)[C@@H]2CCCN2C(=O)[C@H](Cc2ccccc2)NC(=O)[C@@H](Cc2c[nH]c3ccccc23)NC(=O)[C@H](CCC(N)=O)NC1=O | 15.8 µM |  | 
CSCC[C@H]1NC(=O)[C@H](CC(C)C)N2C=CC(NC(=O)[C@H](Cc3ccccc3)NC(=O)[C@@H](Cc3ccccc3)NC(=O)C(CCC(N)=O)NC1=O)C2=O (some centres not stated) | 15.8 µM |  | 

The next lines start with the values.

Kd (Substance-K receptor) | Kd (Neuromedin-K receptor) | Kd (Substance-P receptor) | SMILES
0.00794 µM | 7.94 µM | 2 µM | CSCC[C@@H]1NC(=O)[C@H](CC(C)C)NC(=O)CNC(=O)[C@H](Cc2ccccc2)NC(=O)[C@H](Cc2c[nH]c3ccccc23)NC(=O)[C@H](CCC(N)=O)NC1=O (cyclo(FGLMQW))
20 µM |  |  | CSCC[C@H]1NC(=O)[C@H](CC(C)C)NC(=O)[C@H]2CCCN2C(=O)[C@H](Cc2ccccc2)NC(=O)[C@@H](Cc2c[nH]c3ccccc23)NC(=O)[C@H](CCC(N)=O)NC1=O
0.631 µM |  |  | CSCC[C@@H]1NC(=O)[C@H](CC(C)C)NC(=O)[C@H](Cc2ccccc2)NC(=O)[C@H](Cc2c[nH]c3ccccc23)NC(=O)[C@H](CCC(N)=O)NC1=O (cyclo(FLMQW))
